Data on four compounds can be found in paper PMC6214403 (Bioorganic & medicinal chemistry, 2018).

In data set [1] the test system is CEF transfected with ATG-MYC. Nature of the data set: Focus assay: microtumor formation by ATG-MYC expressing vector in CEF. It is filed as cell-based, chicken.
A short description of data set [2]: Oxidation susceptibility / stability with rat liver microsomes by mass analysis. The note with it: 37 °C. It is filed as in vitro ADME. An outline of the steps:
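Test compound incubated with rat liver microsomes at 37 °C over a time course. Samples analysed by mass spectrometry, with extracted-ion chromatograms monitored for parent and oxidised species. Recovery calculated from the AUC of the extracted ion.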
(Liver microsomes are vesicles of endoplasmic reticulum, rich in cytochrome P450 enzymes.)

For data set [3] the following is noted: values determined in Sprague Dawley rat; cited from earlier work.
The nature of data set [4]: Mouse i.v. PK study of 5g. It is filed as in vivo, C57Bl6 mice. Particulars: 5g versus 5a.
The next data set concerns the target MYC (Homo sapiens, UniProt P01106). Nature of the data set: Affinity for MYC. It is filed as binding.

Sequence of MYC (P01106 whole entry, species assumed): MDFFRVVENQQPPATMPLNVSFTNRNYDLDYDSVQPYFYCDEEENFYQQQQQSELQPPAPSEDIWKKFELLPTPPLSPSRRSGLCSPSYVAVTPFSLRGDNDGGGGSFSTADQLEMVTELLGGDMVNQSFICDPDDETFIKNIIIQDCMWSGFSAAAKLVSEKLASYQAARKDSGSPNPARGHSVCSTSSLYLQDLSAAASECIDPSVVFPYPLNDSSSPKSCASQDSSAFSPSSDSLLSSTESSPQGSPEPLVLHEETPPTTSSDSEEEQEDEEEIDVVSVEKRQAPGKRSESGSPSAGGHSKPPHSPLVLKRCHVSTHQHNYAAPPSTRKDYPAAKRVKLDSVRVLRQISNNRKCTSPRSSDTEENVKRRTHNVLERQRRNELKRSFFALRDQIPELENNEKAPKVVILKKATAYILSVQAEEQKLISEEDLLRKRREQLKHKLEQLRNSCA

With `c1coc(-c2cc(-c3nccs3)cc(-c3ccc(-c4nccs4)cc3)n2)c1` [5j], the “activity in the CEF assay” value in data set [1] is reported as “not found to have any activity”.

As to `NC(=O)c1ccc(-c2cc(-c3ccc([N+](=O)[O-])cc3)nc(-c3ccco3)c2)cc1` [5a], the “fate of nitro group on incubation with rat liver microsomes” value in data set [2] was “readily eliminated”. Also, in data set [3], the Half-life is on record as 1.6 h.

In the case of `NC(=O)c1ccc(-c2cc(-c3ccc(-c4nccs4)cc3)nc(-c3ccco3)c2)cc1` [5g], in data set [4], the “improvement in exposure (AUC) compared with 5a” value is recorded as 30 fold. Besides, the “ligand efficiency (LE)” value on MYC is 0.36.

Consider `CS(=O)(=O)NC(=O)c1ccc(-c2cc(-c3ccc(C#N)cc3)nc(-c3ccco3)c2)cc1` [5m], for which, in data set [1] (CEF assay), the “loss of potency compared to 5a” value worked out at 10 fold.
